Compounds with a hit are over-represented: about 3.9% of the library has one in this group of screens.
UPR XBP1 act = adaptive UPR (XBP1) activation; hit rate 0.33% among 330,000; CHO-XBP1 luciferase reporter, IRE1-XBP1 UPR activation, luminescence; percent of tunicamycin response, DMSO as zero; activation, % at 20 µM;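 active = versus positive control, 20 µM dose yields 30% or more activation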;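 also: 100% = tunicamycin at 10 µg/mL and 0% = DMSO only wells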
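Material: CHO cell line with stable XBP1 luciferase reporter; schedule: 16-18 h cell attachment at 37 °C, then 6 h compound exposure; signal: glow luminescence from Steady-Glo reagent; medium: serum-containing F12 medium, 10% FBS; benchmarks: tunicamycin 10 µg/mL and vehicle-only wells; read-out: percent activation relative to tunicamycin reference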
CHOP UPR activ = apoptotic UPR (CHOP) activation. CHO-CHOP luciferase reporter, luminescence; percent of tunicamycin response over DMSO baseline. activation, % at 10 µM. hit rate 0.34% among 330,000. AID 449763;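 active = at 10 µM dose, activation of 40% or more, normalized to positive control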;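 also: 100% = tunicamycin at 10 µg/mL and 0% = DMSO alone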
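Test system: CHO CHOP reporter cells. Input: 500 CHO-CHOP cells per well. Medium: F12 with 10% FBS. Technique: luciferase luminescence. Measure: percent activation relative to tunicamycin control. Dosing: 10 µM compound, 0.5% DMSO. Timing: 16-18 h cell attachment, then 6 h compound exposure, 37 °C.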
CHOP inh = CHOP inhibition in unfolded protein response | CHO-K1 CHOP-promoter luciferase, tunicamycin-induced, 15-18 h | AID 2732 | hit rate 3.8% among 220,000 | inhibition, % at 10 µM;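 active = compounds that reduced the stress-induced luciferase reporter signal by more than about 70% of percent inhibition, limit read from the data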;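 also: 0% = tunicamycin plus vehicle and 100% = wells without tunicamycin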
697 NFkB inh = lowers PMA/ionomycin-induced NF-kB signal in 697 B cells. AID 435022. 697 B-cell NF-kB luciferase reporter, 16 h. inhibition, % at 4 µM. hit rate 0.33% among 330,000; in the data active = inhibition above about 35%
Jurkat NFkB inh = lowers PMA/ionomycin-induced NF-kB signal in Jurkat cells | hit rate 0.53% among 330,000 | AID 435003 | PMA/ionomycin-induced NF-kB luciferase reporter, luminescence | inhibition, % at 4 µM; in the data active = inhibition above about 50%
Gli-Sufu antag = Gli-Sufu pathway antagonism. Sufu-KO-LIGHT fibroblasts, Gli luciferase reporter luminescence. inhibition, % at 5 µM. hit rate 0.74% among 340,000;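 active = inhibition above about 55%, limit read from the data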;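 also: 0% = DMSO-treated cells and 100% = wells with medium but no cells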
XBP1 UPR conf = confirmation of adaptive unfolded protein response (XBP1) activators; shares compounds with UPR XBP1 act; activation, % at 20 µM; AID 485299; hit rate 63% among 1,000; CHO-XBP1 IRE1-XBP1 luciferase reporter, luminescence;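 active = reporter signal at least 30% of the positive control's activation in two or more of four replicate wells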;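 also: plate controls were DMSO negative control for no effect and tunicamycin 10 µg/mL positive control for full effect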
Active calls of the source: *.

`C#CCOCCOCCOCCNc1nc(N2CCN(C(=O)CCCCCCCCCCNC(=O)[C@H](CCCCN)n3cc(C[C@@H](C)CC)nn3)CC2)nc(N2CCN(C(=O)CCCCCCCCCCNC(=O)[C@H](CCCN=C(N)N)n3cc(C[C@@H](C)CC)nn3)CC2)n1` gave UPR XBP1 act 31*, CHOP UPR activ 12, 697 NFkB inh -48, Jurkat NFkB inh -12, Gli-Sufu antag 17 and XBP1 UPR conf 29*.
COC(=O)c1ccc(NC(=O)c2ccccc2C(=O)Nc2ccc(C(=O)OC)cc2)cc1 was read as UPR XBP1 act 0, CHOP UPR activ 1, 697 NFkB inh 11, Jurkat NFkB inh 28 and Gli-Sufu antag 2.
For Brc1cc(Br)c2ncnc(N3CCCCC3)c2c1 the results were UPR XBP1 act 59*, CHOP UPR activ -1, CHOP inh 66, 697 NFkB inh -9, Jurkat NFkB inh 10, Gli-Sufu antag 5 and XBP1 UPR conf 41*.
O=C(c1ccc(Cl)c(Cl)c1)N1CCC(O)(CN2CCOCC2)CC1 was read as UPR XBP1 act -6, CHOP UPR activ -1, CHOP inh 16, 697 NFkB inh 8, Jurkat NFkB inh -4 and Gli-Sufu antag 17.
`CCOC(=O)CN1C(=O)CC(c2ccc([N+](=O)[O-])cc2)C1=O` (stereo not drawn) gave UPR XBP1 act -1, CHOP UPR activ 2, 697 NFkB inh 15, Jurkat NFkB inh 0 and Gli-Sufu antag 4.
CCc1ccccc1NC(=O)Cn1nnc(C(=O)NCc2cccc(OC)c2)c1N was read as UPR XBP1 act -4, CHOP UPR activ 1, 697 NFkB inh -3, Jurkat NFkB inh 22 and Gli-Sufu antag 3.
COc1cccc(NC(=O)CSc2nc3c([nH]c4ccccc43)c(=O)n2C)c1 was read as UPR XBP1 act 35*, CHOP UPR activ -2, CHOP inh 51, 697 NFkB inh 0, Jurkat NFkB inh -10, Gli-Sufu antag 11 and XBP1 UPR conf 17.
`COc1ccc(COC(=O)c2cc(S(=O)(=O)N3CCCCC3)ccc2N2CCOCC2)cc1` gave UPR XBP1 act -4, CHOP UPR activ -1, 697 NFkB inh -18, Jurkat NFkB inh 8 and Gli-Sufu antag 28.
Screening CCOc1ccccc1-c1nc(-c2ccc(NC(=O)Cc3ccccc3OC)cc2)no1 returned UPR XBP1 act 0, CHOP UPR activ 2, CHOP inh 32, 697 NFkB inh -17, Jurkat NFkB inh 6 and Gli-Sufu antag 4.
For CN(C(=O)c1ccc(NC(=O)Cc2ccc(NC(=O)C3CCCN(C(=O)C4CCC4)C3)cc2)cc1)C1CCCC1 (stereo not drawn) the results were Gli-Sufu antag 1.
For Cc1ccc(-c2nc(=O)[nH]c3ccc(Br)cc23)cc1 the results were UPR XBP1 act 1, CHOP UPR activ 2, 697 NFkB inh 22, Jurkat NFkB inh -3 and Gli-Sufu antag -14.
`COc1ccc(C(=O)/C=C/c2ccc(O)cc2)c(O)c1C/C=C(\C)CCC=C(C)C` gave UPR XBP1 act 83*, CHOP UPR activ 11, 697 NFkB inh -7, Jurkat NFkB inh 11, Gli-Sufu antag 6 and XBP1 UPR conf 31*.
COc1ccc(/C=N\NC(=O)c2cc(O)c(O)c(O)c2)cc1COc1ccc(C(=O)OCC(C)C)cc1 was read as UPR XBP1 act 41*, CHOP UPR activ 5, 697 NFkB inh -14, Jurkat NFkB inh 18, Gli-Sufu antag 39 and XBP1 UPR conf 25.
Cc1cc(C)c2c(c1)/C(=N/Nc1ccc(S(N)(=O)=O)cc1[N+](=O)[O-])CCC2 was read as UPR XBP1 act 76*, CHOP UPR activ 16, CHOP inh 16, 697 NFkB inh -21, Jurkat NFkB inh -3, Gli-Sufu antag -15 and XBP1 UPR conf 50*.
Oc1ccc(/C(Cc2ccc3ccccc3n2)=N\Nc2ccccc2)c(O)c1 was read as UPR XBP1 act 3, CHOP UPR activ 2, CHOP inh 40, 697 NFkB inh 1, Jurkat NFkB inh -4 and Gli-Sufu antag 3.
For CCCCN(CC)S(=O)(=O)c1ccc(C(=O)N=c2sc3cc(NC(C)=O)ccc3n2C)cc1 the results were UPR XBP1 act 137*, CHOP UPR activ 23, CHOP inh 47, 697 NFkB inh -18, Jurkat NFkB inh 4, Gli-Sufu antag 7 and XBP1 UPR conf 106*.

Screens (PubChem BioAssay)
